Laboratory results: PMC8048816 (Angewandte Chemie (International Ed. in English), 2021)
Like-named read-outs stand apart in the source and are kept apart here.

Experiments:
Format in all cases: binding
5FW‐LecA = target: T1, 5FW‐LecA (Pseudomonas aeruginosa, UniProt Q05097); assay: protein-observed 19F; details: 1.5 mM catechol, 200 µM 5FW-LecA; n.s.=not significant
T1 sequence (Q05097 2-122 limits assumed): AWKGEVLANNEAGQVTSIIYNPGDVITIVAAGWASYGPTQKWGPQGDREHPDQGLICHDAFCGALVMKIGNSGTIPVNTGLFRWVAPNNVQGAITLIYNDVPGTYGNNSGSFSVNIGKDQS

LecA [1] = target: T2, LecA (Pseudomonas aeruginosa, UniProt Q05097); details: for FP with 2ME Inhibition [%] at 4 mM / FP Inhibition [%] at 4 mM: 4 mM catechol, average and std. dev. of 3 experiments; for FP with 2ME Inhibition [%] at 4 mM: with 2-mercaptoethanol; for FP Inhibition [%] at 4 mM: without 2-mercaptoethanol
T2 sequence (Q05097 2-122 limits assumed): T1 sequence (Q05097 2-122 limits assumed)
Procedure, shortened: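 Competitive fluorescence polarization assay measuring displacement of a Cy5-labelled galactoside probe from LecA. The Cy5 probe replaced an earlier fluorescein conjugate to avoid spectral overlap. Test compound at 4 mM, with or without 2-mercaptoethanol; some compounds at 25 % DMSO. Methyl α-D-galactoside as positive control. Percent inhibition given as average and std. dev. of 3 experiments.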

LecA [2] = target: T2, LecA; assay: ligand-observed T1ρ relaxation NMR; details: for effect of excess Me‐α‐D‐Gal on T1ρ relaxation with LecA: displacement experiment; for T1ρ relaxation rate in presence of LecA: with vs without LecA
LecA [3] = target: T2, LecA; assay: thermal shift assay; details: change of LecA melting point, 4 mM test compound, average of two experiments
LecA [4] = target: T2, LecA; details: read-out: inhibition at 3.3 mM
Procedure, shortened: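 Purchased virtual-screening hits from the NCI Diversity IV set, selected for structural diversity, were tested once at 3.3 mM. Assay: the established competitive fluorescence polarization assay, scoring displacement of a fluorescent galactoside ligand from LecA as percent inhibition.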

human Langerin CRD = human Langerin CRD (Homo sapiens, UniProt Q9UJ71, V278A); assay: 1H-15N HSQC NMR; details: 1 mM compound, 100 μM Langerin CRD
Sequence of human Langerin CRD (Q9UJ71 202-320 V278A): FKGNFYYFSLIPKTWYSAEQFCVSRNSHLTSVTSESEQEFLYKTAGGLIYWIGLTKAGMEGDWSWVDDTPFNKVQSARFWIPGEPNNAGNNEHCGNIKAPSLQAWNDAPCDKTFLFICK

Langerin ECD = Langerin ECD (Homo sapiens, UniProt Q9UJ71); assay: 1H STD competition NMR with mannose; details: 1 mM compound, 20 μM Langerin ECD, 100 mM D-mannose
Sequence of Langerin ECD (Q9UJ71 65-328 limits assumed): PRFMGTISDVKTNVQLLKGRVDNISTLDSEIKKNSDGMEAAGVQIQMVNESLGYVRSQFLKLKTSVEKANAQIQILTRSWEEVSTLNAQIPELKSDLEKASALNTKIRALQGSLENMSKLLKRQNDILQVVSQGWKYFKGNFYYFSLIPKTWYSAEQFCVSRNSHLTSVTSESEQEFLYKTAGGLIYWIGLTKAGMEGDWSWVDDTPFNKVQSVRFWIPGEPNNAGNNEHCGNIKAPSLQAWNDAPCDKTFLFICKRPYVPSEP

LecA [5] = target: T2, LecA; assay: surface plasmon resonance
Procedure, shortened: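 Recombinant LecA was immobilized for SPR. Test compound was injected at two concentrations: 0.2 and 1 mM, or 0.2 and 0.5 mM for some compounds. Steady-state binding responses were read from sensorgrams. 0.1 mM pNPGal was injected as positive control to monitor LecA activity and normalize data. Kd came from multi-cycle kinetic analyses of prioritized compounds.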

[6] = read-out: FP Inhibition [%] at 4 mM
[7] = read-out: FP with 2ME Inhibition [%] at 4 mM

SMILES	PrOF NMR CSP of W42 [ppm] (5FW‐LecA)	inhibition at 4000 µM (LecA [1]; [6]) [%]	inhibition at 4000 µM (LecA [1]; [7]) [%]	effect of excess Me‐α‐D‐Gal on T1ρ relaxation with LecA (LecA [2])	T1ρ relaxation rate in presence of LecA (LecA [2])	TSA ΔT [K] (LecA [3])	inhibition at 3300 µM (LecA [4]) [%]	FP with 2ME Inhibition [%] at 4 mM (LecA [1])	FP Inhibition [%] at 4 mM (LecA [1])	chemical shift perturbations of Langerin CRD resonances (human Langerin CRD)	reduction in peak intensities in STD NMR spectra in presence of mannose (Langerin ECD) [%]	Kd (LecA [5]) [µM]	ligand efficiency (LecA [5]; from SPR Kd)
O=C(c1ccc(Cl)cc1)c1ccc(O)c(O)c1 [Compound 24, 4‐parachlorobenzoyl catechol]	0.185 ppm	29 ± 3	22 ± 2	–	–	–	–	–	–	–	–	–	–
CC(C)C(=O)c1ccc(O)c(O)c1 [Compound 21, 4‐isobutyryl catechol]	0.08 ppm	10 ± 2	11 ± 2	fully reversed to the free state	strongly increased	+0.35 K	~10	–	–	–	–	–	–
CC(C)(C)c1ccc(O)c(O)c1 [Compound 13, 4‐tert‐butyl catechol]	0.130 ppm	–	–	no significant effect	much weaker	−15.4 K	–	none	inconcl.	–	–	–	–
N#Cc1cccc(O)c1O [Compound 3, 3‐cyano catechol]	0.045 ppm	23 ± 2	23	–	–	+1.8 K	–	–	–	promoted chemical shift perturbations (CSPs)	65	1110 ± 70	0.40
O=C(c1ccccc1)c1ccc(O)c(O)c1 [Compound 23, 4‐benzoyl catechol]	0.110 ppm	39 ± 5	39	–	–	+0.36 K	–	–	–	–	–	–	–
Cc1ccc(O)c(O)c1 [Compound 11, 4‐methyl catechol]	n.s.	–	–	–	–	−11.0 K	–	none	inconcl.	–	–	–	–
Oc1ccccc1O [Compound 1, catechol]	n.s.	–	–	–	–	−4.5 K	–	none	inconcl.	–	–	–	–
